Results as given in ChEMBL document CHEMBL4270630.

What was measured:
H3N2 subtype [1] = experiment: Antiviral activity against Influenza A virus A/HK/7/87(H3N2) infected in MDCK cells after 3 days by MTS assay; format: functional, organism-based; details: A/Hong Kong/7/1987(H3N2), 72 h
Procedure, shortened: (§1)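 Semi-confluent MDCK cells were infected at an MOI of 0.0004 PFU/cell in Ultra-MDCK infection medium with 2 μg/mL TPCK-trypsin, together with compounds. After 3 days at 35 °C, CPE was scored by microscopy and confirmed by MTS formazan viability. EC50 is the concentration giving 50% inhibition of virus-induced CPE. Values are means of two to five independent tests.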

[2] = (§2) Cytotoxicity against MDCK cells assessed as reduction in cell viability after 3 days by MTS assay; format: cell-based, Canis lupus familiaris; details: dog, MDCK cells
Influenza B virus [3] = experiment: Antiviral activity against Influenza B virus B/HK/05/72 infected in MDCK cells assessed as reduction in virus-induced cytopathic effect after 3 days by microscopic method; format: functional, organism-based; details: B/Hong Kong/05/1972, MDCK, 72 h; procedure, shortened: as §1
[4] = Cytotoxicity against MDCK cells assessed as alteration in cell morphology after 3 days by microscopic method; format: cell-based, Canis lupus familiaris; details: dog
Procedure, shortened: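 Mock-infected MDCK cells were treated with compounds in parallel with the antiviral assay, 3 days at 35 °C. MCC is the concentration causing minimal change in cell morphology by microscopy. CC50 is the 50% cytotoxic concentration by MTS formazan viability assay.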

H3N2 subtype [5] = experiment: Antiviral activity against Influenza A virus A/HK/7/87(H3N2) infected in MDCK cells assessed as reduction in virus-induced cytopathic effect after 3 days by microscopic method; format: functional, organism-based; details: A/Hong Kong/7/1987(H3N2), 72 h; procedure, shortened: as §1
Influenza A virus [6] = experiment: Antiviral activity against Influenza A virus A/Virginia/ATCC3/2009(H1N1pdm) infected in MDCK cells assessed as reduction in virus-induced cytopathic effect after 3 days by microscopic method; format: functional, organism-based, Influenza A virus (A/Virginia/03/2009(H1N1)); details: 72 h; procedure, shortened: as §1
Influenza A virus [7] = experiment: Antiviral activity against Influenza A virus A/Virginia/ATCC3/2009(H1N1pdm) infected in MDCK cells after 3 days by MTS assay; format: functional, organism-based, Influenza A virus (A/Virginia/03/2009(H1N1)); details: 72 h; procedure, shortened: as §1
Influenza A virus [8] = experiment: Antiviral activity against Influenza A virus A/PR/8/34(H1N1) infected in MDCK cells assessed as reduction in virus-induced cytopathic effect after 3 days by microscopic method; format: functional, organism-based, A/Puerto Rico/8/1934(H1N1); details: Influenza A virus, A/Puerto Rico/8/1934(H1N1), MDCK, 72 h; procedure, shortened: as §1
Influenza B virus [9] = experiment: Antiviral activity against Influenza B virus B/HK/05/72 infected in MDCK cells after 3 days by MTS assay; format: functional, organism-based; details: B/Hong Kong/05/1972, MDCK, 72 h; procedure, shortened: as §1
Influenza A virus [10] = experiment: Antiviral activity against Influenza A virus A/PR/8/34(H1N1) infected in MDCK cells after 3 days by MTS assay; format: functional, organism-based, A/Puerto Rico/8/1934(H1N1); details: Influenza A virus, A/Puerto Rico/8/1934(H1N1), MDCK, 72 h; procedure, shortened: as §1
Human coronavirus 229E [11] = experiment: Antiviral activity against Human coronavirus 229E infected in HEL299 cells assessed as reduction in virus induced cytopathic effect after 5 days by microscopic method; format: functional, organism-based; details: HEL 299, 120 h
Procedure, shortened: (§3)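 Confluent HEL 299 cells in medium with 2% FCS were exposed to HCoV-229E (100 CCID50/well) together with compounds and held for 5 days at 35 °C. EC50 (CPE reduction) and MCC (minimal morphology change) were determined by microscopy. SI is MCC/EC50.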

Influenza B virus [12] = experiment: Antiviral activity against Influenza B virus B/Ned/537/05 infected in MDCK cells assessed as reduction in virus-induced cytopathic effect after 3 days by microscopic method; format: functional, organism-based; details: B/Ned/537/05, MDCK, 72 h
Procedure, shortened: (§4)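 Semi-confluent MDCK cells were infected at an MOI of 0.0004 PFU/cell in Ultra-MDCK infection medium with 2 μg/mL TPCK-trypsin, together with compounds. After 3 days at 35 °C, CPE was scored by microscopy and confirmed by MTS formazan viability. Values are means of two to five independent tests.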

MDCK = experiment: as §2; format: cell-based, Canis lupus familiaris; details: dog, mdck, 72 h
[13] = Cytotoxicity against HEL299 cells assessed as changes in cell morphology after 5 days by microscopic method; format: cell-based, HEL 299; details: human; procedure, shortened: as §3
Influenza B virus [14] = experiment: Antiviral activity against Influenza B virus B/Ned/537/05 infected in MDCK cells after 3 days by MTS assay; format: functional, organism-based; details: B/Ned/537/05, MDCK, 72 h; procedure, shortened: as §4
[15] = Cytotoxicity against human A549 cells assessed as changes in cell morphology after 3 days by microscopic method; format: cell-based
Procedure, shortened: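 Mock-infected A549 cells were incubated with compounds for 3 days. MCC is the concentration causing minimal change in cell morphology by microscopy.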

Human coronavirus 229E [16] = experiment: Antiviral activity against Human coronavirus 229E infected in human A549 cells assessed as reduction in virus RNA level after 3 days by qRT-PCR method; format: functional; details: A549, 72 h
Procedure, shortened: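 Confluent A549 cells were infected with HCoV-229E in 2% FCS medium with compounds present. The inoculum was removed at 1 h and compounds were kept on at 35 °C. Supernatants were harvested at day 3, lysed at 75 °C for 10 min, and viral genome copies counted by one-step qRT-PCR.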

SMILES	EC50 (H3N2 subtype [1]) [µM]	CC50 at 72 h [2] [µM]	EC50 (Influenza B virus [3]) [µM]	MCC at 72 h [4] [µM]	EC50 (H3N2 subtype [5]) [µM]	EC50 (Influenza A virus [6]) [µM]	EC50 (Influenza A virus [7]) [µM]	EC50 (Influenza A virus [8]) [µM]	EC50 (Influenza B virus [9]) [µM]	EC50 (Influenza A virus [10]) [µM]	EC50 (Human coronavirus 229E [11]) [µM]	EC50 (Influenza B virus [12]) [µM]	CC50 (MDCK) [µM]	MCC at 120 h [13] [µM]	EC50 (Influenza B virus [14]) [µM]	MCC at 72 h [15] [µM]	EC90 (Human coronavirus 229E [16]) [µM]	EC99 (Human coronavirus 229E [16]) [µM]
CC(=O)N[C@H]1[C@H](O[C@@H]2c3ccc(c(Cl)c3)Oc3cc4cc(c3O)Oc3ccc(cc3Cl)C[C@H]3NC(=O)[C@H](n5cc(COc6cccc7ccccc67)nn5)c5ccc(O)c(c5)Oc5cc(O)cc(c5)[C@H](NC3=O)C(=O)N[C@H]4C(O)N[C@H]3C(=O)N[C@H]2C(=O)N[C@@H](C(=O)O)c2cc(O)cc(O)c2-c2cc3ccc2O)O[C@H](CO)[C@@H](O)[C@@H]1O (stereo not given in full)	8	47	15	20	15	11	4.4	11	6.6	11	–	–	–	–	–	–	–	–
CC(=O)N[C@H]1[C@H](O[C@@H]2c3ccc(c(Cl)c3)Oc3cc4cc(c3O)Oc3ccc(cc3Cl)C[C@H]3NC(=O)[C@H](n5cc(COc6ccccc6)nn5)c5ccc(O)c(c5)Oc5cc(O)cc(c5)[C@H](NC3=O)C(=O)N[C@H]4C(O)N[C@H]3C(=O)N[C@H]2C(=O)N[C@@H](C(=O)O)c2cc(O)cc(O)c2-c2cc3ccc2O)O[C@H](CO)[C@@H](O)[C@@H]1O (stereo not given in full)	11	41	> 100	≥ 20	11	> 100	> 100	> 100	> 100	> 100	–	–	–	–	–	–	–	–
CCCCCCCCS(=O)(=O)N[C@H]1C(=O)N[C@@H]2Cc3ccc(c(Cl)c3)Oc3cc4cc(c3O)Oc3ccc(cc3Cl)[C@@H](O[C@@H]3O[C@H](CO)[C@@H](O)[C@H](O)[C@H]3NC(C)=O)[C@H]3NC(=O)[C@H](NC(O)[C@@H]4NC(=O)[C@@H](NC2=O)c2cc(O)cc(c2)Oc2cc1ccc2O)c1ccc(O)c(c1)-c1c(O)cc(O)cc1[C@H](C(=O)O)NC3=O (stereo not given in full)	2.4	–	–	20	2	> 100	> 100	1.9	–	2.5	5.4	4	14	≥ 20	> 100	> 50	5.7	9.4
CC(=O)N[C@H]1[C@H](O[C@@H]2c3ccc(c(Cl)c3)Oc3cc4cc(c3O)Oc3ccc(cc3Cl)C[C@H]3NC(=O)[C@H](NS(=O)(=O)c5ccccc5)c5ccc(O)c(c5)Oc5cc(O)cc(c5)[C@H](NC3=O)C(=O)N[C@H]4C(O)N[C@H]3C(=O)N[C@H]2C(=O)N[C@@H](C(=O)O)c2cc(O)cc(O)c2-c2cc3ccc2O)O[C@H](CO)[C@@H](O)[C@@H]1O (stereo not given in full)	23	–	–	100	25	46	52	16	–	27	5.5	51	> 100	≥ 20	21	> 50	6.8	11
CCCCCCSC1=C(SCCCCCC)C(=O)N(CCOCCOCCOCCOCc2cn(C3C(=O)N[C@@H]4Cc5ccc(c(Cl)c5)Oc5cc6cc(c5O)Oc5ccc(cc5Cl)[C@@H](O[C@@H]5O[C@H](CO)[C@@H](O)[C@H](O)[C@H]5NC(C)=O)[C@H]5NC(=O)[C@H](NC(O)[C@@H]6NC(=O)[C@@H](NC4=O)c4cc(O)cc(c4)Oc4cc3ccc4O)c3ccc(O)c(c3)-c3c(O)cc(O)cc3[C@H](C(=O)O)NC5=O)nn2)C1=O (stereo not given in full)	2.9	–	–	20	2	2.7	6	2	–	3.5	5.4	1.8	65	≥ 20	3.6	> 50	7.6	21
CCCCCCOCc1cn(CCOCCOCCOCCOCc2cn([C@H]3C(=O)N[C@@H]4Cc5ccc(c(Cl)c5)Oc5cc6cc(c5O)Oc5ccc(cc5Cl)[C@@H](O[C@@H]5O[C@H](CO)[C@@H](O)[C@H](O)[C@H]5NC(C)=O)[C@H]5NC(=O)[C@H](NC(O)[C@@H]6NC(=O)[C@@H](NC4=O)c4cc(O)cc(c4)Oc4cc3ccc4O)c3ccc(O)c(c3)-c3c(O)cc(O)cc3[C@H](C(=O)O)NC5=O)nn2)nn1 (stereo not given in full)	> 100	–	–	100	> 100	> 100	> 100	> 100	–	> 100	44	> 100	51	≥ 100	> 100	> 50	25	44
CCCCSC1=C(SCCCC)C(=O)N(Cc2cn(C3C(=O)N[C@@H]4Cc5ccc(c(Cl)c5)Oc5cc6cc(c5O)Oc5ccc(cc5Cl)[C@@H](O[C@@H]5O[C@H](CO)[C@@H](O)[C@H](O)[C@H]5NC(C)=O)[C@H]5NC(=O)[C@H](NC(O)[C@@H]6NC(=O)[C@@H](NC4=O)c4cc(O)cc(c4)Oc4cc3ccc4O)c3ccc(O)c(c3)-c3c(O)cc(O)cc3[C@H](C(=O)O)NC5=O)nn2)C1=O (stereo not given in full)	4.9	–	–	20	> 100	9.8	7.4	2.1	–	3.2	5.4	2.5	28	≥ 20	3.5	> 50	5.9	11
CCCCCCSC1=C(SCCCCCC)C(=O)N([C@H]2C(=O)N[C@@H]3Cc4ccc(c(Cl)c4)Oc4cc5cc(c4O)Oc4ccc(cc4Cl)[C@@H](O[C@@H]4O[C@H](CO)[C@@H](O)[C@H](O)[C@H]4NC(C)=O)[C@H]4NC(=O)[C@H](NC(O)[C@@H]5NC(=O)[C@@H](NC3=O)c3cc(O)cc(c3)Oc3cc2ccc3O)c2ccc(O)c(c2)-c2c(O)cc(O)cc2[C@H](C(=O)O)NC4=O)C1=O (stereo not given in full)	> 100	–	–	4	> 100	> 100	> 100	> 100	–	> 100	5.4	> 100	9.8	≥ 20	> 100	50	5.8	9.4
CCCCCCCCOCc1cn(CCOCCOCCOCCOCc2cn([C@H]3C(=O)N[C@@H]4Cc5ccc(c(Cl)c5)Oc5cc6cc(c5O)Oc5ccc(cc5Cl)[C@@H](O[C@@H]5O[C@H](CO)[C@@H](O)[C@H](O)[C@H]5NC(C)=O)[C@H]5NC(=O)[C@H](NC(O)[C@@H]6NC(=O)[C@@H](NC4=O)c4cc(O)cc(c4)Oc4cc3ccc4O)c3ccc(O)c(c3)-c3c(O)cc(O)cc3[C@H](C(=O)O)NC5=O)nn2)nn1 (stereo not given in full)	> 100	–	–	20	> 100	> 100	> 100	> 100	–	> 100	8.9	> 100	19	100	> 100	> 50	23	30
